Sampled rows, rich in hits. Any-hit rate of the full collection: about 3.5%.
STAT1 act = STAT1 signaling activation; activation (% of control), % at 5.5 µM; NIH 3T3 STAT1-luciferase reporter, IFN-gamma, luminescence; 100% = IFN-gamma alone, no compound; AID 932; hit rate 2.6% among 200,000;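 active = activation above the screen-wide mean activation plus 3 SD, cut at about 130% in these data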
FLuc inh counter = inhibits firefly luciferase, flagging false hits in luciferase inhibition screens; ATPLite firefly luciferase biochemical luminescence, 10 min; hit rate 1.5% among 200,000; AID 1006; inhibition, % at 10 µM; P08659;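 active = inhibition above about 50% when tested at 10 µM, limit read from the data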
Target sequence (P08659 whole entry, looked up): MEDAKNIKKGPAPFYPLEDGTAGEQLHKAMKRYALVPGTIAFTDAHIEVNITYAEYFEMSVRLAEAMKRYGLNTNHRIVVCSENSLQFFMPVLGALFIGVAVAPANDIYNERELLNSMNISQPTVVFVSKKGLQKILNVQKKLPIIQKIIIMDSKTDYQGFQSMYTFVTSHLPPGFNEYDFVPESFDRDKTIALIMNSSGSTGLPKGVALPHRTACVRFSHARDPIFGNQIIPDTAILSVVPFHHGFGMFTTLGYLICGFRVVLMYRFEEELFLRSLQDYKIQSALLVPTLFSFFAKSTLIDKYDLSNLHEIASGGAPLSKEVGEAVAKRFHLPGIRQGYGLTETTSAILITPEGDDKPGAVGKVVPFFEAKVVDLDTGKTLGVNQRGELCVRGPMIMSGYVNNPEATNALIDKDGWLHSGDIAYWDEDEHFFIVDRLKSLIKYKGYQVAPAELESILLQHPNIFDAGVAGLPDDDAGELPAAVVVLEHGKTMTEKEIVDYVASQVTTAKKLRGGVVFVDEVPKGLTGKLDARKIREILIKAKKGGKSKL
FLuc stim CS = affects firefly luciferase, flagging false hits in luciferase stimulation screens | P08659 | ATPlite luciferase biochemical, luminescence, 10 min; 0 = ATP-free wells, 1 = DMSO control | activation factor at 10 µM | 200,000 tested, under 10 active | AID 1027;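 active = luciferase activation factor, scaled between plate controls, of at least 2 with compound at 10 µM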
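System: cell-free luciferase reagent; medium: PBS as buffer for the ATP substrate; doses: test compounds dosed from 2 mM stocks in 100% DMSO; incubation: 10 min, room temperature; measured by: luminescence from luciferase reaction; read-out: luciferase activation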
Pf gamet viab = P. falciparum stage V gametocyte viability inhibition; P. falciparum stage V gametocytes, ATP luminescence, 24 h; inhibition, % at 10.9 µM; hit rate 0.065% among 150,000;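 active = inhibition above the mean plus 3 SD of compounds within the control limits, set per campaign, cut at about 38% in these data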
APP 5'UTR act = APP 5'UTR luciferase reporter activation; hit rate 1% among 190,000; activation, % at 2 µM; SH-SY5Y APP 5'UTR luciferase reporter, luminescence; zero percent = DMSO vehicle wells;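 active = activation above a set limit, based on mean plus 3 SD of controls, cut at about 140% in these data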
NF-kB neuron act = raises NF-kB expression in human neuronal cells; hit rate 1.6% among 190,000; NF-kB reporter expression; active compounds read high; AID 1239; fold change at 12.5 µM; in the data active = fold change above about 3.3
A number is an active result.

For O=C(Cn1c(C(F)(F)F)nc2ccccc21)Nc1ccccc1C(=O)O the results were STAT1 act inactive, FLuc inh counter inactive, FLuc stim CS inactive, Pf gamet viab 39.4, APP 5'UTR act inactive and NF-kB neuron act inactive.
Cc1nn(C)cc1/C=C/C(=O)c1ccc(O)cc1 was read as STAT1 act inactive, FLuc inh counter 57, FLuc stim CS inactive, Pf gamet viab inactive, APP 5'UTR act inactive and NF-kB neuron act inactive.
Screening O=C(/C=C/c1ccc(O)cc1)c1ccccc1 returned Pf gamet viab inactive.
`Cc1cc(C)n2nc(C(=O)Nc3ccc4c(c3)CCC4)nc2n1` gave STAT1 act inactive, FLuc inh counter 52, FLuc stim CS inactive, Pf gamet viab inactive, APP 5'UTR act inactive and NF-kB neuron act inactive.
For O=C(NCc1ccc(-c2nc3ccccc3s2)cc1)c1ccc(Br)o1 the results were STAT1 act 137, FLuc inh counter inactive, FLuc stim CS inactive, APP 5'UTR act inactive and NF-kB neuron act inactive.
`CC(C)(C)OC(=O)N1CCCC(C(=O)Nc2ccc(C(=O)N3CCOCC3)cc2)C1` (centres undefined) gave Pf gamet viab inactive.
For O=C(NC(=S)Nc1nc2ccc(F)cc2s1)c1ccco1 the results were STAT1 act 130.3, FLuc inh counter 86.4, FLuc stim CS inactive, Pf gamet viab inactive, APP 5'UTR act inactive and NF-kB neuron act inactive.
`Fc1ccc2nc3[nH]c4ccccc4c3nc2c1` gave STAT1 act 214, FLuc inh counter inactive, FLuc stim CS inactive, Pf gamet viab inactive, APP 5'UTR act 157 and NF-kB neuron act 4.4.
`COC(=O)c1c(NC(=O)C2SC(=NC3CCCCC3)C(C(N)=O)=C2N)sc2c1CCCC2` (centres undefined) gave STAT1 act inactive, FLuc inh counter inactive, FLuc stim CS inactive, APP 5'UTR act inactive and NF-kB neuron act inactive.
For N#Cc1ccc(CSc2ccccn2)c(Cl)c1 the results were Pf gamet viab inactive.
For Oc1ccccc1-c1cc(-c2ccco2)[nH]n1 the results were STAT1 act inactive, FLuc inh counter inactive, FLuc stim CS inactive, Pf gamet viab inactive, APP 5'UTR act inactive and NF-kB neuron act 3.9.
O=C(COC(=O)c1ccc2ccccc2n1)c1ccc(F)cc1 was read as STAT1 act inactive, FLuc inh counter inactive, FLuc stim CS inactive, Pf gamet viab inactive, APP 5'UTR act inactive and NF-kB neuron act inactive.
`O=C1C(C=NCCN2CCOCC2)=C(O)c2ccccc21` gave STAT1 act 133.4, FLuc inh counter inactive, FLuc stim CS inactive, Pf gamet viab inactive, APP 5'UTR act inactive and NF-kB neuron act inactive.
CCCCOc1ccc(-c2ncc(C(=O)O)c(C)n2)cc1 was read as STAT1 act 136, FLuc inh counter inactive, FLuc stim CS inactive, Pf gamet viab inactive, APP 5'UTR act 165 and NF-kB neuron act 4.3.
`CN(c1cc(=O)n2ccccc2n1)C1CCCCC1` gave STAT1 act inactive, FLuc inh counter inactive, FLuc stim CS inactive, APP 5'UTR act inactive and NF-kB neuron act inactive.
Screening Cc1ccc(CNc2ccc3c(c2)ncn3C)cc1 returned STAT1 act 139, FLuc inh counter inactive, FLuc stim CS inactive, APP 5'UTR act inactive and NF-kB neuron act inactive.
`CCc1ccc2c(c1)C(c1ccc([N+](=O)[O-])cc1)=NNC(c1ccc(C)cc1)=N2` gave STAT1 act inactive, FLuc inh counter inactive, FLuc stim CS inactive, Pf gamet viab inactive, APP 5'UTR act inactive and NF-kB neuron act inactive.
For CNC(=O)COc1ccc(S(=O)(=O)N2CCCC2)cc1 the results were Pf gamet viab inactive.
Screening Cc1cccc(OCC(=O)NC(Cc2c[nH]c3ccccc23)C(=O)O)c1C (centres undefined) returned STAT1 act inactive, FLuc inh counter inactive, FLuc stim CS inactive, Pf gamet viab inactive and APP 5'UTR act inactive.
Screening O=c1c([N+](=O)[O-])c(N2CCCCCC2)c2ccccc2n1-c1ccccc1 returned STAT1 act inactive, FLuc inh counter inactive, FLuc stim CS inactive, APP 5'UTR act inactive and NF-kB neuron act inactive.
CC1=C[C@@H](C)[C@@H](c2ccc(C(F)(F)F)cc2)OC1=O was read as Pf gamet viab inactive.
Screening Cc1cc(C)c2nc(SCC(=O)N3CC(=O)Nc4ccccc43)c(C#N)cc2c1 returned STAT1 act inactive, FLuc inh counter inactive, FLuc stim CS inactive, APP 5'UTR act inactive and NF-kB neuron act 3.5.
`O=C1C=CC(=O)C(C2=C3C(=O)N(CCc4ccccc4)CC(=O)N3CCC2)=C1` gave STAT1 act inactive, FLuc inh counter inactive, FLuc stim CS inactive, Pf gamet viab inactive, APP 5'UTR act inactive and NF-kB neuron act inactive.
Screening Cc1cccc(/C(N)=N/OC(=O)COc2ccccc2Cl)c1 returned STAT1 act 135, FLuc inh counter inactive, FLuc stim CS inactive, Pf gamet viab inactive, APP 5'UTR act inactive and NF-kB neuron act inactive.
For COc1cc(/C=N/Nc2nc3ccccc3[nH]2)ccc1O the results were STAT1 act inactive, FLuc inh counter 55, FLuc stim CS inactive, Pf gamet viab inactive, APP 5'UTR act inactive and NF-kB neuron act inactive.
For COC(=O)c1c(NC(=O)C2CC(=O)NN2Cc2ccccc2)sc(C)c1C (centres undefined) the results were STAT1 act inactive, FLuc inh counter inactive, FLuc stim CS inactive, APP 5'UTR act inactive and NF-kB neuron act inactive.
COc1ccc(Cl)cc1NC(=O)C12CCC(C)(C(=O)O1)C2(C)C (centres undefined) was read as STAT1 act inactive, FLuc inh counter inactive, FLuc stim CS inactive, Pf gamet viab inactive, APP 5'UTR act inactive and NF-kB neuron act inactive.
For O=Nc1c(O)n(Cc2ccc(Cl)cc2Cl)c2ccccc12 the results were STAT1 act inactive, FLuc inh counter inactive, FLuc stim CS inactive, APP 5'UTR act inactive and NF-kB neuron act inactive.
`Cc1ccc(C(=O)Nc2ncc(C)s2)o1` gave STAT1 act 134.8, FLuc inh counter inactive, FLuc stim CS inactive, Pf gamet viab inactive, APP 5'UTR act inactive and NF-kB neuron act inactive.
For CCOC(=O)c1ccc(N/C=C/C(=O)C(C)(C)C)cc1 the results were STAT1 act 136, FLuc inh counter inactive, FLuc stim CS inactive, Pf gamet viab inactive, APP 5'UTR act inactive and NF-kB neuron act 4.2.
`Oc1ccccc1Nc1ncnc2c1oc1ccccc12` gave STAT1 act inactive, FLuc inh counter inactive, FLuc stim CS inactive, APP 5'UTR act inactive and NF-kB neuron act inactive.
Screening O=C(N/N=C/c1ccccn1)c1ccc(N/N=C/c2ccccn2)cc1 returned STAT1 act inactive, FLuc inh counter 72, FLuc stim CS inactive, Pf gamet viab inactive, APP 5'UTR act inactive and NF-kB neuron act inactive.
CCC(C(=O)O/N=C(\N)c1cccc(C)c1)c1ccccc1 (centres undefined) was read as STAT1 act inactive, FLuc inh counter inactive, FLuc stim CS inactive, APP 5'UTR act inactive and NF-kB neuron act inactive.
`CCOC(=O)c1nnn(-c2nonc2N)c1C` gave STAT1 act inactive, FLuc inh counter inactive, FLuc stim CS inactive, APP 5'UTR act inactive and NF-kB neuron act inactive.

Screens: PubChem, several laboratories
